TRPC4 PAM – positive allosteric modulators of TRPC4, primary screen, cell-based, mouse TRPC4beta, HEK293 mu-opioid, Fluo-4 calcium; Short transient receptor potential channel 4 (Mus musculus), Q9QUQ5; DAMGO EC20, Fluo-4 Ca2+ flux; stronger effect = higher value; B-score at 10 µM; hit rate 0.42% among 310,000;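 active means B-score of calcium response area above 5 SD of library B-scores, with initial fluorescence ratio within 5 SD of library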
TRPC6 activator – mouse TRPC6 channel activators, primary screen, cell-based, HEK293, membrane potential dye; B-score at 10 µM; AID 2550, 2010; hit rate 0.13% among 310,000; Short transient receptor potential channel 6 (Mus musculus), Q61143; HEK293-TRPC6 membrane potential dye fluorescence; stronger effect = higher value;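 active means B-score of the integrated fluorescence ratio above library mean plus 3 SD, and starting fluorescence ratio within library mean plus 5 SD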;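 further: higher score means more depolarization so channel activation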
Kir21 inh – inhibitors of mouse Kir2.1 inward-rectifier potassium channel. hit rate 0.85% among 310,000. HEK293-Kir2.1, FluxOR thallium flux fluorescence; stronger effect = lower value. B-score at 10 µM;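 active means fluorescence ratio B-score at or below minus 3 SD of library scores, with starting-brightness B-score within 2 SD, cut at about -4.2 in these data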;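 further: channel flux triggered by added potassium and thallium sulfate stimulus; B-score of peak minus minimum fluorescence over baseline after thallium stimulus; more negative B-score means stronger Kir2.1 block with less thallium influx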
TRPC4 inh – inhibitors of mouse TRPC4 channel, primary screen, Fluo4 calcium, HEK293 TRPC4beta/mu-opioid cells; Short transient receptor potential channel 4 (Mus musculus), Q9QUQ5; hit rate 0.39% among 300,000; B-score at 10 µM; DAMGO-evoked Fluo4 calcium flux; stronger effect = lower value;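 active means B-score over 3 SD under the library average, no early fluorescence shift, positive overall ratio signal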
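test system = HEK293 cells with stable TRPC4beta plus mu-opioid receptor expression | detection = Fluo4 Ca2+ flux fluorescence | read-out = integrated fluorescence ratio relative to baseline, converted to per-well B score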
TRPC4 act – activators of mouse TRPC4 channel, primary screen, Fluo4 calcium, HEK293 TRPC4beta/mu-opioid cells; Fluo4 calcium fluorescence; stronger effect = higher value; B-score at 10 µM; hit rate 0.49% among 310,000; AID 2237, 2010;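 active means B-score above 5 SD of library B-scores, and initial fluorescence ratio not above library mean plus 5 SD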;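 further: positive B-score marks a calcium rise read as TRPC4 activation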
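Assay system: HEK293 cells stably co-expressing mouse TRPC4beta and mu-opioid receptor / Timing: Fluo4 dye loading 45 min at room temperature, 110 s recording / Signal: Fluo4 calcium-sensitive dye fluorescence, kinetic, 1 Hz baseline / Read-out: integrated baseline-normalised fluorescence ratio, converted to per-well B score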
TRPC6 inh – mouse TRPC6 channel inhibitors, primary screen, cell-based, HEK293, membrane potential dye | Short transient receptor potential channel 6 (Mus musculus), Q61143 | ACh-evoked depolarization; stronger effect = lower value | B-score at 10 µM | hit rate 1.1% among 310,000;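 active means B-score under library mean minus 3 SD, initial fluorescence not abnormally high, positive integrated signal ratio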;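 further: B-score derived from integrated fluorescence ratio over the kinetic read; more negative B-score means stronger inhibition of depolarization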
TRPC4 spec 2 – second selectivity test of TRPC6 inhibitors: effect on mouse TRPC4; shares compounds with TRPC6 inh; HEK293 TRPC4/MOR, membrane potential dye fluorescence; channel activated by saturating DAMGO dose; inhibition, % at 10 µM; hit rate 42% among 920;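 active means compounds whose fluorescence signal differed from control wells by over 3 SD, either direction, in both duplicate plates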
TRPC4 spec – mouse TRPC4 modulation by TRPC6 hits, confirmation, selectivity assay for TRPC6 inhibitor project, cell-based, HEK293 TRPC4/mu-opioid, membrane potential dye; shares compounds with TRPC6 inh; activity change, negative = inhibition, % at 10 µM; membrane potential fluorescence; hit rate 61% among 920;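 active means rise or fall in signal beyond 3 SD of buffer-only wells in both replicate plates, either sign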;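 further: integrated kinetic ratio of fluorescence range over baseline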
HEK293 MPD ctr 2-1 – nonspecific membrane potential effects, parental HEK293, confirmation, counter-screen for TRPC6 inhibitor project, cell-based, second counter screen; shares compounds with TRPC6 inh; parental HEK293 membrane potential dye fluorescence; maximal acetylcholine challenge after compound addition; signal change vs control, % at 10 µM; hit rate 31% among 920; AID 2779, 2010;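 active means membrane potential signal moving either way by over 3 SD of the maximum-effect control, in both duplicate plates, meaning non-specific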
HEK293 MPD ctr-1 – membrane potential modulation in parental HEK293, confirmation, counter-screen for TRPC6 inhibitor project, cell-based; shares compounds with TRPC6 inh; parental HEK293 membrane potential dye fluorescence; membrane potential signal change, % at 10 µM; hit rate 60% among 920; AID 2780, 2010;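 active means membrane potential signal shifting up or down by more than 3 SD of buffer-only wells, on both duplicate plates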
HEK293 MPD ctr-2 – parental HEK293 membrane potential modulation, confirmation, counter-screen for TRPC6 modulator project, cell-based; membrane potential dye fluorescence; hit rate 51% among 2,400; AID 488924, 2010; shares compounds with TRPC6 inh; membrane potential signal change, % at 10 µM;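 active means membrane potential signal moves up or down beyond 5 SD from buffer-only wells, on both duplicate plates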
HEK293 MPD ctr 2-2 – parental HEK293 nonspecific activity of TRPC6 modulators, second screen | shares compounds with TRPC6 inh | membrane potential dye fluorescence; after compound, maximal acetylcholine stimulation | inhibition, % at 10 µM | hit rate 14% among 2,400 | AID 488926;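 active means membrane potential signal drops by more than 5 SD from the mean control signal, in both duplicate plates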
TRPC4 ctr mod – TRPC4 modulation by TRPC6 hit compounds, confirmation, selectivity assay for TRPC6 modulator project, cell-based, HEK293 TRPC4/mu-opioid, membrane potential dye, mouse | hit rate 69% among 2,400 | shares compounds with TRPC6 inh | membrane potential fluorescence | percent change from control (negative = decrease, positive = increase), % at 10 µM;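 active means membrane potential signal moved up or down beyond 5 SD of buffer control wells, in both duplicate plates, actives on both sides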
TRPC4/MOR inh 2 – mouse TRPC4 off-target activity of TRPC6 modulators, second screen | shares compounds with TRPC6 inh | HEK293 TRPC4/mu-opioid, membrane potential dye fluorescence; stimulated with maximal-effect DAMGO | inhibition, % at 10 µM | hit rate 55% among 2,400 | AID 488928;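 active means drop in membrane potential signal beyond 5 SD of the control wells in both duplicate plates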;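 further: TRPC4 counter screen for TRPC6 hits run under conditions tuned for TRPC6 not TRPC4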
TRPC6 inh conf – mouse TRPC6 channel inhibitors, confirmation, HEK293 cells, membrane potential dye, duplicate; shares compounds with TRPC6 inh; ACh-evoked depolarization; inhibition, % at 10 µM; hit rate 43% among 3,300;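 active means fluorescence ratio falls more than 5 SD below the full-stimulation control mean, in both duplicate runs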;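 further: integrated fluorescence ratio of peak minus minimum over baseline after agonist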
TRPC6 act conf – mouse TRPC6 channel activators, confirmation, HEK293 cells, membrane potential dye, duplicate; shares compounds with TRPC6 inh; HEK293-TRPC6 membrane potential dye fluorescence, FDSS; activation, % at 10 µM; hit rate 11% among 2,800; AID 488961, 2010;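 active means ratio signal rise beyond 5 SD above unstimulated control wells' mean, seen in both duplicate runs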
Of the large screens only hits and unclear results are named; the others gave an inactive call (follow-up assays come after a bar, where shown). Only some compounds are listed: those with a hit (about 2.9% of all), similar ones and a draw of the others.

O=C(Sc1ccc(Cl)cc1)c1ccccn1	none
CN(Cc1ccc(F)cc1)C(=O)c1ccc(NC(=O)CC2SC(N3CCCC3)=NC2=O)cc1 (stereo unspecified)	none
Cc1ccc(O)c(Nc2nc(-c3ccccc3)nc3ccccc23)c1	none
N#Cc1ccsc1NC(=O)c1cccc(-n2cnnn2)c1	none
Cc1cc(C)c2sc(N(CCN(C)C)C(=O)c3c(F)cccc3F)nc2c1	none
OC(C#CCN1CCCC1)(c1ccccc1)c1cccnc1 (stereo unspecified)	TRPC6 inh -6.1 | HEK293 MPD ctr-2 inactive | HEK293 MPD ctr 2-2 69% | TRPC4 ctr mod inactive | TRPC4/MOR inh 2 inactive | TRPC6 inh conf 82% | TRPC6 act conf inactive
CC(=O)c1cccc(NC(=O)NC2CC3CCCC(C2)N3CC(C)C)c1 (stereo unspecified)	TRPC6 activator 17.3, TRPC6 inh -8.8 | HEK293 MPD ctr-2 inactive | HEK293 MPD ctr 2-2 inactive | TRPC4 ctr mod inactive | TRPC4/MOR inh 2 inactive | TRPC6 inh conf 46.5% | TRPC6 act conf 110.5%
COC(=O)c1ccc(N2CCN(C)CC2)c(NC(=O)c2sc3ccccc3c2Cl)c1	TRPC4 act 71, TRPC6 inh -6.73 | HEK293 MPD ctr-2 -196.5% | HEK293 MPD ctr 2-2 inactive | TRPC4 ctr mod -45.5% | TRPC4/MOR inh 2 73.5% | TRPC6 inh conf inactive | TRPC6 act conf inactive
CC1CCC(C(C)C)C(OC(=O)COC(=O)c2ccc(=O)[nH]c2)C1 (stereo unspecified)	none
CN1CCN(CCn2c(=S)[nH]c3ccccc3c2=O)CC1	none
Cc1ccsc1/C=N/NC(=O)C1C(=O)NCC1c1ccccc1 (stereo unspecified)	none
CCOc1ccc2oc(C(=O)NC3CCN(Cc4ccccc4)CC3)c(C)c2c1	none
CCOC(=O)N1CCC(NC(=O)CSCc2nc(-c3ccccc3Cl)oc2C)CC1	none
Cc1cccc2sc(N(CCCN(C)C)C(=O)c3ccc(Cl)s3)nc12	Kir21 inh -5.4, TRPC6 inh -6.61 | TRPC4 spec 2 42.5% | TRPC4 spec -14.3% | HEK293 MPD ctr 2-1 inactive | HEK293 MPD ctr-1 inactive | TRPC6 inh conf 67.3% | TRPC6 act conf inactive
c1csc(-c2nc(NCCCN3CCOCC3)c3ccccc3n2)c1	TRPC6 inh -7.2 | HEK293 MPD ctr-2 -180% | HEK293 MPD ctr 2-2 inactive | TRPC4 ctr mod -40% | TRPC4/MOR inh 2 72% | TRPC6 inh conf 68% | TRPC6 act conf inactive
COC(=O)c1ccc2c(c1)C(C)(C)C(/C=C/c1ccc(OC)c(OC)c1OC)=[N+]2C	Kir21 inh -7.2, TRPC6 inh -9.6 | HEK293 MPD ctr-2 -179% | HEK293 MPD ctr 2-2 88% | TRPC4 ctr mod -190% | TRPC4/MOR inh 2 56% | TRPC6 inh conf 72% | TRPC6 act conf inactive
Cc1c(NC(=O)Nc2cccc(C#N)c2)c(=O)n(-c2ccccc2)n1C	none
Cc1ccc2c(c1)N(C(=O)CCC(=O)NCc1ccccc1)CC(C)O2 (stereo unspecified)	none
COc1ccc(NC(=O)c2ccc(S(=O)(=O)N(C)C)cc2)cc1	none
CCN(CC)CCN1C(=O)c2ccccc2NC1c1ccc(Br)cc1 (stereo unspecified)	TRPC6 inh -6.7 | HEK293 MPD ctr-2 inactive | HEK293 MPD ctr 2-2 inactive | TRPC4 ctr mod 18% | TRPC4/MOR inh 2 42% | TRPC6 inh conf inactive
O=C(O)c1cc(Br)ccc1NS(=O)(=O)c1cccc2nsnc12	TRPC6 activator 13 | HEK293 MPD ctr-2 inactive | HEK293 MPD ctr 2-2 inactive | TRPC4 ctr mod 16% | TRPC4/MOR inh 2 inactive | TRPC6 inh conf inactive | TRPC6 act conf 34%
COc1ccc(OC)c2c(C)cc(N3CCN(C(=O)c4ccc(F)cc4)CC3)nc12	TRPC6 inh -5.7 | HEK293 MPD ctr-2 -244% | HEK293 MPD ctr 2-2 inactive | TRPC4 ctr mod -44% | TRPC4/MOR inh 2 42% | TRPC6 inh conf inactive | TRPC6 act conf inactive
CCNC(=S)N1CCC(C(N)=O)CC1	none
